FGF22 binding: binders of human FGF22 protein, primary screen, FGF22 synaptogenesis inhibitor project, biophysical, thermal shift, single point. Fibroblast growth factor 22 (Homo sapiens), Q9HCT0. recombinant FGF22 thermal shift, SYPRO orange fluorescence; percent of sucrose octasulfate shift, DMSO zero. activity (Tm shift, normalised), % at 9.99 µM. hit rate 1.5% among 340,000. AID 651658, 2012;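 active means mean Tm shift, scaled 0 neutral to 100 positive control, at about 1.3% or above, every replicate too, limit read from the data; inconclusive means no clear call, values can overlap the other calls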
Target sequence (Q9HCT0 whole entry, looked up): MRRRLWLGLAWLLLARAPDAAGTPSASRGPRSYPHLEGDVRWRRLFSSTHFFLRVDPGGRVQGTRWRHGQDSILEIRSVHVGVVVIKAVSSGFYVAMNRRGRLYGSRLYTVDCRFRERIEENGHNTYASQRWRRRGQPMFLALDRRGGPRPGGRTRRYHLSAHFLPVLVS
Vif inh: HIV Vif self-association inhibitors, primary screen, imaging, HEK293T, single point; AID 602346, 2012; HEK293T cells, Vif self-association by quenched fluorescence, 24 h; inhibition, % at 7.49 µM; hit rate 0.35% among 340,000; in the data active means inhibition above about 50%, passing the limit was not always enough; inconclusive means no clear call, values can overlap the other calls; inactive means below about 31%
rRNA inh HTS: reduced GFP signal of wild-type E. coli, primary screen, bacterial rRNA inhibitor project, GFP/RFP fluorescence, OD600, single point. AID 720706, 2013. E. coli WT GFP vs humanized-ribosome RFP mutants, 24 h; hits give low values; DMSO median 0, no signal -100. GFP signal change (wild-type ribosome), % (test concentration not listed). hit rate 1.6% among 350,000;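 active means significant combined selectivity score with lowered wild-type GFP, culture density cut under 30%, mutant RFP and density less affected; inactive means any of these conditions unmet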
Cneo AK release: Cryptococcus neoformans cell lysis inducers, primary screen, AK release luminescence, single concentration. C. neoformans lysis, adenylate kinase release luminescence, 4 h; normalised: neutral wells 0, clomiphene wells 100. lysis activity, % at 15 µM. hit rate 0.2% among 360,000;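 active means mean lysis activity across replicates of at least 80%, whatever share of replicates individually reach that level; inactive means mean lysis activity below 80%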
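read-out = cell lysis signal | test system = log-phase Cryptococcus neoformans yeast cells | input = cells at 5 × 10^6 per mL | medium = fresh YPD growth medium | signal = luminescent adenylate kinase detection reagent | timing = 4 h at 37 °C static, read 1 h later | dosing = single dose | controls = Clomiphene as positive lysis control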
PGC1a acetyl inh: inhibitors of PGC1a acetylation signal, primary screen, cell-based, U2OS, AlphaScreen, inhibitor mode | hit rate 0.17% among 350,000 | AID 651687, 2012 | inhibition, % at 15.6 µM | AlphaScreen anti-acetyl-lysine; with virally co-expressed GCN5 acetyltransferase;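 active means every replicate shows inhibition of at least 40%; inconclusive means mean inhibition at least 40% but some replicate below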
PglD inh: C. jejuni PglD acetyltransferase inhibitors, primary screen, biochemical, DTNB colorimetric, single point | inhibition, % at 12.5 µM | hit rate 0.098% among 360,000 | purified PglD enzyme, DTNB colorimetric CoA detection | AID 602405, 2012 | UDP-N-acetylbacillosamine N-acetyltransferase PglD (Campylobacter jejuni); in the data active means inhibition above about 16%, passing the limit was not always enough; inconclusive means no clear call, values can overlap the other calls
Each line names hits and unclear results; the compound was inactive in the other large screens; ! = a repeat was not active. An excerpt weighted towards active compounds, which were near 2.9% of everything screened.

Cc1noc(C)c1S(=O)(=O)Nc1ccc2c(c1)C(=O)N([C@@H](C)CO)C[C@@H](C)[C@H](CN(C)Cc1ccncc1)OCCCC[C@H](C)O2	none (no result: Vif inh)
Cc1ccc(-c2cc(C(=O)N/N=C/c3ccco3)n[nH]2)s1	none (no result: FGF22 binding, rRNA inh HTS)
CNC(=O)c1ccsc1NC(=O)c1ccccc1	none
COc1cc(/C=N/NC(=O)c2ccccc2)ccc1O	none (no result: Cneo AK release, PGC1a acetyl inh, PglD inh)
Cc1ccc(S(=O)(=O)N(C)C[C@H]2Oc3ccc(NS(=O)(=O)c4cccs4)cc3CC(=O)N([C@@H](C)CO)C[C@@H]2C)cc1	none (no result: Vif inh)
C[C@H]1CN([C@@H](C)CO)S(=O)(=O)c2ccc(C3=CCCCC3)cc2O[C@H]1CN(C)Cc1ccccc1F	none (no result: Vif inh)
O=C(C[C@H]1CC[C@@H]2[C@H](COC[C@@H](O)CN2C(=O)c2cnccn2)O1)NCc1ccc(Oc2ccccc2)cc1	Cneo AK release 105 (no result: Vif inh)
CO[C@@H]1CN(C)C(=O)c2cc(NS(=O)(=O)c3cn(C)cn3)ccc2OC[C@H](C)N(Cc2cccc(F)c2)C[C@@H]1C	none (no result: Vif inh)
CO[C@H]1CN(C)C(=O)c2cc(NS(C)(=O)=O)ccc2OC[C@@H](C)N(CCC(F)(F)F)C[C@@H]1C	none (no result: Vif inh)
O=S(=O)(CCSc1nc2ccccc2o1)c1nc2ccccc2s1	Vif inh inconclusive, rRNA inh HTS -32.0!
C[C@@H]1CN([C@@H](C)CO)C(=O)c2cc(N(C)C)ccc2O[C@@H](C)CCCCO[C@H]1CN(C)Cc1ccc(C(F)(F)F)cc1	none (no result: Vif inh)
O=C(c1ccco1)N1N=C(c2ccc(Cl)cc2)CC1(O)C(F)(F)F (configuration not stated)	FGF22 binding 43, PGC1a acetyl inh inconclusive (no result: Cneo AK release, PglD inh)
CN1C(=O)c2cccc3c(S(=O)(=O)N(C)C)ccc1c23	Cneo AK release 118 (no result: PGC1a acetyl inh)
CCN(CC(=O)Nc1ccccc1-c1ccccc1)Cc1nc2ccccc2c(=O)[nH]1	rRNA inh HTS -25
CC(=O)Nc1ccc(/C=C/c2ccc3cccc([N+](=O)[O-])c3n2)cc1	rRNA inh HTS -16
O=C(COC(=O)c1c(F)cccc1F)Nc1ccccc1OC(F)F	Vif inh 51
C[C@@H]1CN([C@@H](C)CO)C(=O)c2cc(NC(=O)Nc3ccc4c(c3)OCO4)ccc2O[C@@H]1CN(C)Cc1ccc(Cl)c(Cl)c1	none (no result: Vif inh)
CCC(=O)N(C)C[C@H]1Oc2ncc(C#CCc3ccccc3)cc2C(=O)N([C@H](C)CO)C[C@H]1C	none (no result: Vif inh)
c1ccc(Cn2c(-c3ccccc3)c[n+]3c2SCCC3)cc1	rRNA inh HTS -45.3 (no result: PGC1a acetyl inh)
O=C(c1ccc(F)cc1)N1[C@@H](CO)[C@@H]2c3ccccc3NC[C@@H]21	none (no result: Vif inh)
COc1ccccc1-n1ccn(CC(=O)Nc2ccc(C)cc2Cl)c(=O)c1=O	none
CCOc1ccccc1NC(=O)c1csc(C)c1C	rRNA inh HTS -30.6 (no result: Vif inh, PGC1a acetyl inh)
C[C@@H]1CN([C@H](C)CO)S(=O)(=O)c2ccc(-c3cccnc3)cc2O[C@@H]1CN(C)C(=O)C1CCCCC1	none (no result: Vif inh)
O=C(NCc1nnc(SCC(=O)N2CCc3ccccc32)o1)c1ccco1	FGF22 binding 43.0 (no result: PGC1a acetyl inh)
CCCc1cc(=O)[nH]c(SCC(=O)Nc2ccc(OC)c(S(=O)(=O)N3CCCCC3)c2)n1	rRNA inh HTS -22
CN(C)c1ccc(C=Cc2ccnc3ccccc23)cc1N	none (no result: Vif inh)
C[C@@H]1CN([C@@H](C)CO)C(=O)c2cccc(NC(=O)c3ccncc3)c2O[C@H]1CN(C)Cc1ccc(C(F)(F)F)cc1	none (no result: Vif inh)
CCN(CCn1cccn1)C(=O)CCc1nnc(CCc2ccccc2OC)o1	FGF22 binding 43.8
OC(CN1CCCCC1)c1ccc(Br)cc1 (configuration not stated)	FGF22 binding 44
O=C(N/N=C/c1ccc([N+](=O)[O-])cc1)c1cc2ccccc2o1	none
Cc1ccc2c(c1)C1CN(C)CCC1N2S(=O)(=O)c1ccc(C#N)cc1 (configuration not stated)	Vif inh 55 (no result: rRNA inh HTS)
